Data on four compounds can be found in ChEMBL document CHEMBL1240314, “Small-molecule inhibitor of p53 binding to mitochondria protects mice from gamma radiation” (2006).

The target of assay [1] is Cellular tumor antigen p53 (Homo sapiens) (UniProt P04637). Description: Inhibition of p53-mediated transactivation in human MCF7 cells in presence of 0.5 ug/ml of doxorubicin after 24 hrs by beta-galactosidase reporter gene assay. The class given is cell-based. The gist of the method:
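MCF7 cells with a p53-responsive lacZ reporter treated with Dox 0.5 mg ml–1 (so in the source) plus a range of compound concentrations; β-galactosidase measured colorimetrically in cell extracts after 24 h; means ± s.d., n = 3.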
(In a reporter assay the amount or activity of a reporter protein is the signal.)

For assay [2], the system named is HeLa. Description: Antiapoptotic activity against staurosporine-induced cell death in human HeLa cells assessed as caspase 3 activity at 10 uM after 24 hrs. It is filed as functional, cell-based.
Assay [3] concerns NCI-H1299. Description: Antiapoptotic activity against staurosporine-induced cell death in human H1299 cells assessed as caspase 7 activity at 10 uM after 24 hrs. It is filed as functional, cell-based.
For assay [4], the system named is NCI-H1299. Put plainly: Antiapoptotic activity against staurosporine-induced cell death in human H1299 cells assessed as caspase 3 activity at 10 uM after 24 hrs. The class given is functional, cell-based.
In assay [5] the test system is HeLa. Description: Antiapoptotic activity against staurosporine-induced cell death in human HeLa cells assessed as caspase 7 activity at 10 uM after 24 hrs. It is filed as functional, cell-based.
Assay [6] has as its target Cellular tumor antigen p53 (Homo sapiens) (UniProt P04637). Description: Inhibition of p53-dependent transactivation of p21 in gamma-stimulated human ConA cells. The class given is cell-based. The gist of the method:
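ConA cells given 10 µM test agent and 10 Gy gamma irradiation. Protein extracts taken 6 h post-irradiation and p21 detected by immunoblotting.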

For assay [7] the target is unchanged. Description: Inhibition of p53-mediated transactivation in human MCF7 cells in presence of 50 ug/ml of 5-fluorouracil after 24 hrs by beta-galactosidase reporter gene assay. The class given is cell-based. The gist of the method: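 MCF7 cells carrying a lacZ reporter under a p53-responsive promoter, treated with 5-FU 50 µg ml–1 across a range of test-agent concentrations. β-galactosidase measured colorimetrically in cell extracts after 24 h drug incubation. Means ± s.d., n = 3.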

Activity calls are given as the source filed them. The rule behind the calls is not given here.

Cellular tumor antigen p53 (Homo sapiens), sequence (P04637 whole entry, looked up): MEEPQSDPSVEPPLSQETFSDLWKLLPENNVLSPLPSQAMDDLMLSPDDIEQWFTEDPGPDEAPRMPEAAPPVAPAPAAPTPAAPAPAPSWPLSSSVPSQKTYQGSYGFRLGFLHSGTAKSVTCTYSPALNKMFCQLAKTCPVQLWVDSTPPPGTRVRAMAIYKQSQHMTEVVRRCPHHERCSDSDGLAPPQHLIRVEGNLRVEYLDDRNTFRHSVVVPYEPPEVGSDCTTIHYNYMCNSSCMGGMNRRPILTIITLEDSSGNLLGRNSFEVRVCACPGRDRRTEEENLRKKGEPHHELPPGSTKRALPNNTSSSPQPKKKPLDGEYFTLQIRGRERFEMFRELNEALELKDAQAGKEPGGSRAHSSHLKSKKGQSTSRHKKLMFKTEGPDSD

Take `COc1cccc2c1C(=O)c1c(O)c3c(c(O)c1C2=O)C[C@@](O)(C(=O)CO)C[C@@H]3O[C@H]1C[C@H](N)[C@H](O)[C@H](C)O1`: the inhibition result in assay [1] was “inactive”.
In the case of `CN[C@@H]1C[C@H]2O[C@@](C)([C@@H]1OC)n1c3ccccc3c3c4c(c5c6ccccc6n2c5c31)C(=O)NC4`, the outcome in assay [2], in assay [3], in assay [4] and in assay [5] was inactive.
`Cc1ccc(C(=O)Cn2c3c(sc2=N)CCCC3)cc1`: the inhibition result in assay [6] is “Active”.
On to `O=c1[nH]cc(F)c(=O)[nH]1`, for which the inhibition result in assay [7] was “inactive”.
